Laboratory results reported in ChEMBL document CHEMBL2434895, “Design and application of a rigid quinazolone scaffold based on two-face Bim α-helix mimicking” (Eur J Med Chem, 2013).

target: Apoptosis regulator Bcl-2 (Homo sapiens, UniProt P10415); test: Displacement of FAM-Bid BH3 peptide from recombinant Bcl-2 (unknown origin) expressed in Escherichia coli BL21 after 10 mins by fluorescence polarization assay
Sequence (P10415 whole entry): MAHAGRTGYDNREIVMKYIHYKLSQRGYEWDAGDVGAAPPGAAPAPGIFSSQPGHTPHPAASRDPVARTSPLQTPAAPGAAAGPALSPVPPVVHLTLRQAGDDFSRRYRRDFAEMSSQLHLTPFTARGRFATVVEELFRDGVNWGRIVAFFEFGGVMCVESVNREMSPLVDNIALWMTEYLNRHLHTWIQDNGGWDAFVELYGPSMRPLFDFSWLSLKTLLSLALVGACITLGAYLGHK

| SMILES | Ki [nM] |
| --- | --- |
| CC(C)c1ccc(O)c(Cn2c(-c3ccccc3)nc3c(O)c(O)c(O)cc3c2=O)c1 | 1110 |
| O=C1c2ccccc2C(=O)c2c1cc(O)c(O)c2O | 1320 |
| Cc1ccc(O)c(Cn2c(-c3ccccc3)nc3c(O)c(O)c(O)cc3c2=O)c1 | 179 |
| O=c1[nH]cnc2c(O)c(O)c(O)cc12 | 9280 |

The remaining lines, values ahead:

| Ki [nM] | SMILES |
| --- | --- |
| 1320 | O=C(Nc1c(C(=O)NCc2ccccc2)cc(O)c(O)c1O)c1ccccc1 |
| 959 | O=c1c2cc(O)c(O)c(O)c2nc(-c2ccccc2)n1Cc1ccccc1 |
| 8040 | O=C(Nc1c(C(=O)NCCCc2ccccc2)cc(O)c(O)c1O)c1ccccc1 |
| 1920 | CCCCNC(=O)c1cc(O)c(O)c(O)c1NC(=O)c1ccccc1 |

target: Induced myeloid leukemia cell differentiation protein Mcl-1 (Homo sapiens, UniProt Q07820); test: Displacement of FAM-Bid BH3 peptide from recombinant Mcl-1 (unknown origin) expressed in Escherichia coli BL21 after 10 mins by fluorescence polarization assay
Sequence (Q07820 whole entry): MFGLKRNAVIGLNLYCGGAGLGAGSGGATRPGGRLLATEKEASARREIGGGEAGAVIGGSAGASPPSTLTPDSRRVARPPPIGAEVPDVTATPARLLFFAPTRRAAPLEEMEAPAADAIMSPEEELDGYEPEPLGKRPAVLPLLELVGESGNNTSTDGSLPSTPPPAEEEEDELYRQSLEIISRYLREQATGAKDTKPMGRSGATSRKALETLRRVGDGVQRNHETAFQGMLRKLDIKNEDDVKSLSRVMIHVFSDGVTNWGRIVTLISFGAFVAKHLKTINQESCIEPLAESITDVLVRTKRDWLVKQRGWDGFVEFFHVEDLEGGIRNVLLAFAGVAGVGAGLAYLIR
Outline: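 Mcl-1 FP competition: 55 nM protein with 20 nM FAM-Bid BH3 peptide in 25 mM Tris pH 8.0, 150 mM NaCl, 2 min preincubation. Compounds added as serial dilutions from 10 mM DMSO stock, 10 min incubation, polarization measured. Tracer Kd 13 nM. Ki derived by Wang FP-assay equation.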

| SMILES | Ki [nM] |
| --- | --- |
| CC(C)c1ccc(O)c(Cn2c(-c3ccccc3)nc3c(O)c(O)c(O)cc3c2=O)c1 | 609 |
| O=C1c2ccccc2C(=O)c2c1cc(O)c(O)c2O | 1210 |
| Cc1ccc(O)c(Cn2c(-c3ccccc3)nc3c(O)c(O)c(O)cc3c2=O)c1 | 123 |
| O=c1[nH]cnc2c(O)c(O)c(O)cc12 | 5980 |

Other lines, results leading:

| Ki [nM] | SMILES |
| --- | --- |
| 2820 | O=C(Nc1c(C(=O)NCc2ccccc2)cc(O)c(O)c1O)c1ccccc1 |
| 1210 | O=c1c2cc(O)c(O)c(O)c2nc(-c2ccccc2)n1Cc1ccccc1 |
| 3240 | O=C(Nc1c(C(=O)NCCCc2ccccc2)cc(O)c(O)c1O)c1ccccc1 |
| 1980 | CCCCNC(=O)c1cc(O)c(O)c(O)c1NC(=O)c1ccccc1 |
